ChEMBL document CHEMBL3994667, “Small Molecule Lysyl Oxidase-like 2 (LOXL2) Inhibitors: The Identification of an Inhibitor Selective for LOXL2 over LOX” (ACS Med Chem Lett, 2017)
Active and inactive are the calls of the source. No cut-off for these calls is given here.

Tests used:
[1] = biological target: T1, Amine oxidase [flavin-containing] B (Homo sapiens, UniProt P27338); experiment: Inhibition of recombinant human MAO-B at 30 uM using benzylamine as substrate preincubated for 2 hrs followed by substrate addition measured every 30 secs for 10 minutes by Amplex red dye based fluorescence assay
T1 sequence (P27338 whole entry): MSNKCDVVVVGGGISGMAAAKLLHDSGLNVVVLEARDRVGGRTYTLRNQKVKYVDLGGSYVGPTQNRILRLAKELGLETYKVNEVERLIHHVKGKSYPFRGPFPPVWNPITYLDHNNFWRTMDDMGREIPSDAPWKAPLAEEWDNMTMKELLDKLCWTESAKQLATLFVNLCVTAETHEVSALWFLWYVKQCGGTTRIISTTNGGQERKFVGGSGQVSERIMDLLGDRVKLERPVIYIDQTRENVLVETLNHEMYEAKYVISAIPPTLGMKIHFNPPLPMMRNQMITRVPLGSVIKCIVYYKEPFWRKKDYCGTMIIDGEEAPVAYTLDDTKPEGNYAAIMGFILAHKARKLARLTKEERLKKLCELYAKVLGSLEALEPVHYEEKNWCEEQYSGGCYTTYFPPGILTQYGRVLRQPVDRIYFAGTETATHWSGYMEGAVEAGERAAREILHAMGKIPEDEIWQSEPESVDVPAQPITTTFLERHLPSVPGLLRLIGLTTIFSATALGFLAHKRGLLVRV

Lysyl oxidase homolog 2 = biological target: T2, Lysyl oxidase homolog 2 (Homo sapiens, UniProt Q9Y4K0); experiment: Inhibition of full length recombinant human LOXL2 expressed in CHO cells spiked into human whole blood assessed as reduction in H2O2 production using DAP as substrate preincubated for 2 followed by substrate addition measured every 90 secs for 45 mins by Amplex red dye based fluorescence assay; assay type: cell-based
T2 sequence (Q9Y4K0 whole entry): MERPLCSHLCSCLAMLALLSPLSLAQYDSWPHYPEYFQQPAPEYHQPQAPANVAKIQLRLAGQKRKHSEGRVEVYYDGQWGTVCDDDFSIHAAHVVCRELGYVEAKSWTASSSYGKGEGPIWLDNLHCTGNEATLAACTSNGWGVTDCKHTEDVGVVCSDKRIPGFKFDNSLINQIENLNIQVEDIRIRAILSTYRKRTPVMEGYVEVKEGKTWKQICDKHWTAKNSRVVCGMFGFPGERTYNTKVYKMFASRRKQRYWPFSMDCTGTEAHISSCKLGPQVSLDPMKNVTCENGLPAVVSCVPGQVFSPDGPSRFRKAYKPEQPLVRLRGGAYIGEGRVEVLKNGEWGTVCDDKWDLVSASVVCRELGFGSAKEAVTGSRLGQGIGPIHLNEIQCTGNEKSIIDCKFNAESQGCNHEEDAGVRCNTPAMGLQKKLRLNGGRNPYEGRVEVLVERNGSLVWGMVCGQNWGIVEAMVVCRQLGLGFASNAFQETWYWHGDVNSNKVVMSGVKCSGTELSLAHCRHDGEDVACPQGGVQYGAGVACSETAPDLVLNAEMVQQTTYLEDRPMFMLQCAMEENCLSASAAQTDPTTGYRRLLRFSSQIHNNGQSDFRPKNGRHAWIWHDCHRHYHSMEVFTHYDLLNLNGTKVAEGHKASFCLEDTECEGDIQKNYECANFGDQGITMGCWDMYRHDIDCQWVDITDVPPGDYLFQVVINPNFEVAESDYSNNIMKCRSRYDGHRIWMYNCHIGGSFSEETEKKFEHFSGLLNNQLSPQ
Summary of the method: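 Human recombinant LOXL2 spiked into human whole blood. Oxidative deamination of 1,5-diaminopentane measured as H2O2 with Amplex Red. IC50 expressed as geometric mean x/÷ geometric SD with N.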

[2] = biological target: T3, Amine oxidase [copper-containing] 3 (Homo sapiens) (UniProt Q16853); experiment: Inhibition of SSAO in human plasma at 30 uM using benzylamine as substrate preincubated for 2 hrs followed by substrate addition measured every 30 secs for 15 minutes by Amplex red dye based fluorescence assay
T3 sequence (whole entry): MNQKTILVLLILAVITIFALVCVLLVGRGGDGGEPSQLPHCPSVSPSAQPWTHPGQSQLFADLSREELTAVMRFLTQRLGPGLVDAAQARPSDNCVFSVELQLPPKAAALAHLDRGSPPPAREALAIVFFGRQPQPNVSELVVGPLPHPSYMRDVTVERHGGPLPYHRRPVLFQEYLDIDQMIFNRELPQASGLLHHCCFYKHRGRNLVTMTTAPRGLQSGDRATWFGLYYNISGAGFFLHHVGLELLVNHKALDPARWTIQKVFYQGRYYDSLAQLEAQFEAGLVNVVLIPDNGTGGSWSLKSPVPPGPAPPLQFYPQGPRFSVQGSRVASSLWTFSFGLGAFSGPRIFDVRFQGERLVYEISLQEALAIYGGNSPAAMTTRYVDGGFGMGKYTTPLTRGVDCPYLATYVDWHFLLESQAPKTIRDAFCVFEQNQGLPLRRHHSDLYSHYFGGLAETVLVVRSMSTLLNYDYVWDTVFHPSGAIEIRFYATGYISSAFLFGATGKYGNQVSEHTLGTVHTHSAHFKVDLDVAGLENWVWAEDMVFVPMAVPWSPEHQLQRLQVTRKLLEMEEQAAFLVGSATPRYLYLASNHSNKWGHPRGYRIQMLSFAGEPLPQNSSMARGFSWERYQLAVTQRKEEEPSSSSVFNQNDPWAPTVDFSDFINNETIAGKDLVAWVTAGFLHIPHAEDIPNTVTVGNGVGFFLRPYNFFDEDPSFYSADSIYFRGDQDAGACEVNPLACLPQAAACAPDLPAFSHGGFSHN

Cytochrome P450 3A4 = Cytochrome P450 3A4 (Homo sapiens, UniProt P08684); experiment: Inhibition of CYP3A4 (unknown origin); assay type: ADME
Cytochrome P450 2C9 = Cytochrome P450 2C9 (Homo sapiens, UniProt P11712); experiment: Inhibition of CYP2C9 (unknown origin); assay type: ADME
Cytochrome P450 2D6 = Cytochrome P450 2D6 (Homo sapiens, UniProt P10635); experiment: Inhibition of CYP2D6 (unknown origin); assay type: ADME
Sequence of Cytochrome P450 2D6 (P10635 whole entry): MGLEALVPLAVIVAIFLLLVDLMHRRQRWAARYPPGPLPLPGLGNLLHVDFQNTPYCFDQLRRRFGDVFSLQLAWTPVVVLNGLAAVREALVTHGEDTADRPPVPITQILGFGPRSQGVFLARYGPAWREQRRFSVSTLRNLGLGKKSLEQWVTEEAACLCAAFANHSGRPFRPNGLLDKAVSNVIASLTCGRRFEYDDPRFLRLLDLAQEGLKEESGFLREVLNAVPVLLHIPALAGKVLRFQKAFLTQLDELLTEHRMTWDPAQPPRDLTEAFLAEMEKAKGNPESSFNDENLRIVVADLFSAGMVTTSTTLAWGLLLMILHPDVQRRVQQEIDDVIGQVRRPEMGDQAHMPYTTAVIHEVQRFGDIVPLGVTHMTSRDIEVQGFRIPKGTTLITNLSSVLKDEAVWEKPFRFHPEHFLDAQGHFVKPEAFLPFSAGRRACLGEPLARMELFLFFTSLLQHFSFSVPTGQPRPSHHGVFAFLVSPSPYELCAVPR

Sequence of Cytochrome P450 3A4 (P08684 whole entry): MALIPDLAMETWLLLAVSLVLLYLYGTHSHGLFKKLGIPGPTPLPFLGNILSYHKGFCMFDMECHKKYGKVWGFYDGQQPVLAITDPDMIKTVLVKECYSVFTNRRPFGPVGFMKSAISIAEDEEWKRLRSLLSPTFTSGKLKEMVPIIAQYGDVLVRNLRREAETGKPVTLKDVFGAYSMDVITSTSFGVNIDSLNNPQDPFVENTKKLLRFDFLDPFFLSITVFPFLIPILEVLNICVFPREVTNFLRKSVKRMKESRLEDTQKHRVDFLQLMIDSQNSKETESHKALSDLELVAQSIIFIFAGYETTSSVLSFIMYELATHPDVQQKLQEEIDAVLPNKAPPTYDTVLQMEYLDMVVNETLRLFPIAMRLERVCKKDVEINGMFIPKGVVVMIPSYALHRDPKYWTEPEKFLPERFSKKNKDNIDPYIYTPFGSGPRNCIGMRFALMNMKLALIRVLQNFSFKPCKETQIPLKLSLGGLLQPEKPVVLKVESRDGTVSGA
Sequence of Cytochrome P450 2C9 (P11712 whole entry): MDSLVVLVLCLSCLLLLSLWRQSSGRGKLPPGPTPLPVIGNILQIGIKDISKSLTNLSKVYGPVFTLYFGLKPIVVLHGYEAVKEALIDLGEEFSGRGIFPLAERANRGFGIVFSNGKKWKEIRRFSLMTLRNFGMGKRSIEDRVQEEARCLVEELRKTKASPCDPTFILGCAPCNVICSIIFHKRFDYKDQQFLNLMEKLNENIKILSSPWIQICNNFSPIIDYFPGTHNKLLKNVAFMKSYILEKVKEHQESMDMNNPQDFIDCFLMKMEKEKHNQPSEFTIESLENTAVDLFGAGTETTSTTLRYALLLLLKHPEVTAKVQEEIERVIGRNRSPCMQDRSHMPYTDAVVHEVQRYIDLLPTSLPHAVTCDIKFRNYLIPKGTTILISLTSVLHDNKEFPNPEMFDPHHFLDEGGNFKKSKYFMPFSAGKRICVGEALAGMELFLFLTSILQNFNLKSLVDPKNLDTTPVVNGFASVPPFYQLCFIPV

NCc1ccnc(Cl)c1
inhibition (INH) [1]: Not Active | IC50 (Lysyl oxidase homolog 2): 1450 nM | inhibition [2]: inactive | IC50 (Cytochrome P450 3A4): > 30 µM | IC50 (Cytochrome P450 2C9): > 30 µM | IC50 (Cytochrome P450 2D6): > 30 µM
